# Assay results taken from ChEMBL document CHEMBL1123849, “Synthesis and binding affinities of analogues of cholecystokinin-(30-33) as probes for central nervous system cholecystokinin receptors” (J Med Chem, 1987).
# Square brackets hold non-standard residues; d marks the D form. Peptide text beside a SMILES is read from it. * marks the point of attachment. sY = N[C@@H](Cc1ccc(OS(=O)(=O)O)cc1)C(=O)O; Boc = CC(C)(C)OC(=O)*
# Target: T1, Cholecystokinin receptor (Mus musculus, UniProt O08786+P56481)
# T1 sequence (O08786 whole entry): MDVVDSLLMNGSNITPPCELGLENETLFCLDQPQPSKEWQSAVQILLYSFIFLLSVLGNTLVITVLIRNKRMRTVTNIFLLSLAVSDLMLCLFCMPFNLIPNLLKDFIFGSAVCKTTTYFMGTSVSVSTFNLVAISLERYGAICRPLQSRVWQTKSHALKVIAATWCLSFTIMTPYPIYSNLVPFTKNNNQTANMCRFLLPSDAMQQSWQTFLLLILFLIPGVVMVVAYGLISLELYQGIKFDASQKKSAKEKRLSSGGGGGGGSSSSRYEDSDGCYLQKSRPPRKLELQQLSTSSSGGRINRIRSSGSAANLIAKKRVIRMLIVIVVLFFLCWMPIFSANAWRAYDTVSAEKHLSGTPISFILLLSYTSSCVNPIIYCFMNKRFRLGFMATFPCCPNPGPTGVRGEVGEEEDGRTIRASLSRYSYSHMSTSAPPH
# T1 sequence (P56481 whole entry): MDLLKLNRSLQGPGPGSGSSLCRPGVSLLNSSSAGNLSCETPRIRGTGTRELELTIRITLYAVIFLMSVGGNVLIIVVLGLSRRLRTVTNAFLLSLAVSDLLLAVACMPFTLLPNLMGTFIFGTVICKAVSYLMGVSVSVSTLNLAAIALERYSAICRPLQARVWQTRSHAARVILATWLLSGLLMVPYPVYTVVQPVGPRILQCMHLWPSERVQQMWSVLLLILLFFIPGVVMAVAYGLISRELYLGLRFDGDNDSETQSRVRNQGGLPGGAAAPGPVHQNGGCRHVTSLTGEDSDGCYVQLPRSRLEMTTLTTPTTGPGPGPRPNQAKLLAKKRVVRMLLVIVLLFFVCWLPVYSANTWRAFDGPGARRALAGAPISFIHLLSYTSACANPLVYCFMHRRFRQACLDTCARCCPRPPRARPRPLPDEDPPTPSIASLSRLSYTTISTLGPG
# Test: Displacement of [3H]pentagastrin from Cholecystokinin receptor of mouse cerebral cortex
# Format: tissue-based
# How it was run: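 Radioligand was [3H]-Boc-β-alanyl-CCK-30-33 (pentagastrin), displaced from central CCK receptors in homogenized mouse cerebral cortex.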
row,Compound,Ki [nM]
1,CSCC[C@H](NC(=O)[C@H](Cc1c[nH]c2ccccc12)NC(=O)OC(C)(C)C)C(=O)N[C@@H](CC(=O)O)C(=O)N[C@@H](Cc1ccccc1)C(N)=O,1.8
2,CSCC[C@H](NC(=O)[C@H](Cc1c[nH]c2ccccc12)NC(=O)OC(C)(C)C)C(=O)NCC(=O)N[C@@H](Cc1ccccc1)C(N)=O (Boc-WMGF-NH2),24000
3,CSCC[C@H](NC(=O)[C@H](Cc1c[nH]c2ccccc12)NC(=O)CNC(=O)[C@H](CCSC)NC(=O)[C@@H](N)Cc1ccc(OS(=O)(=O)O)cc1)C(=O)N[C@@H](CC(=O)O)C(=O)N[C@@H](Cc1ccccc1)C(N)=O (H-[sY]MGWMDF-NH2),2
4,CSCC[C@H](NC(=O)[C@H](Cc1ccc(OS(=O)(=O)O)cc1)NC(=O)[C@@H](N)CC(=O)O)C(=O)NCC(=O)N[C@@H](Cc1c[nH]c2ccccc12)C(=O)N[C@@H](CCSC)C(=O)N[C@@H](CC(=O)O)C(=O)N[C@@H](Cc1ccccc1)C(N)=O (stereo in doubt; 1) [SINCALIDE],3
5,CSCC[C@H](NC(=O)[C@H](Cc1ccc(OS(=O)(=O)O)cc1)NC(=O)[C@@H](N)CC(=O)O)C(=O)NCC(=O)N[C@@H](Cc1c[nH]c2ccccc12)C(=O)N[C@@H](CCSC)C(=O)N[C@@H](CC(=O)O)C(=O)N[C@@H](Cc1ccccc1)C(N)=O (stereo in doubt; 2) [SINCALIDE],180
6,CSCC[C@H](NC(=O)[C@H](Cc1c[nH]c2ccccc12)NC(=O)CCNC(=O)OC(C)(C)C)C(=O)N[C@@H](CC(=O)O)C(=O)N[C@@H](Cc1ccccc1)C(N)=O [PENTAGASTRIN],0.6
7,CSCC[C@H](NC(=O)[C@@H](N)Cc1c[nH]c2ccccc12)C(=O)N[C@@H](CC(=O)O)C(=O)N[C@@H](Cc1ccccc1)C(N)=O [TETRAGASTRIN],3

# Further lines, results first:
row,Ki [nM],Compound
1,45000,CC(C)(C)OC(=O)N[C@@H](Cc1c[nH]c2ccccc12)C(=O)NCCC(=O)NC(Cc1ccccc1)C(N)=O (stereo partly specified)
2,11000,CC(C)(C)OC(=O)N[C@@H](Cc1c[nH]c2ccccc12)C(=O)NCC(=O)N[C@@H](Cc1ccccc1)C(N)=O (Boc-Trp-Gly-Phe-NH2)
3,1600,CC(C)(C)OC(=O)N[C@@H](Cc1c[nH]c2ccccc12)C(=O)NCC(=O)N[C@@H](CC(=O)O)C(=O)N[C@@H](Cc1ccccc1)C(N)=O (Boc-WGDF-NH2)
4,100000,CSCC[C@H](N)C(=O)N[C@@H](CC(=O)O)C(=O)N[C@@H](Cc1ccccc1)C(N)=O (H-Met-Asp-Phe-NH2)
